Experimental data: ChEMBL document CHEMBL4680124, “2-Styryl-4-aminoquinazoline derivatives as potent DNA-cleavage, p53-activation and in vivo effective anticancer agents” (Eur J Med Chem, 2020)
Active and inactive are the calls of the source. The calls are words filed in the database; no cut-off is given here.

Assays:
MGC-803 [1] = experiment: Antitumor activity against human MGC-803cells xenografted in BALB/C nude mouse assessed as reduction in tumor volume at 20 mg/kg, ip administered every 2 days and measured 3 times per week; type: functional, organism-based; conditions: time 2.0 day
How it was run: (§1)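 Male BALB/c nude mice, 6 weeks old, given 5×10^6 MGC-803 cells s.c. in the flank. When tumors reached about 80 mm3, mice were randomized (n = 6/group) and dosed i.p. every 2 days. Vehicle was 5% DMSO in saline. Drug solutions were 1.0 or 2.0 mg/mL (DMSO/saline). Tumor length and width plus body weight were measured three times weekly; volume = lw²/2. Mean ± SD.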

MGC-803 [2] = experiment: Induction of apoptosis in human MGC-803 cells assessed as decrease in Bcl-2 expression at 0.5 to 2.5 uM measured after 24 hrs by Western blot analysis; type: functional, cell-based; conditions: dose 0.5-2.5 µM
How it was run: (§2)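 MGC-803 cells (2×10^6) plated overnight, then treated for 24 h at 0.5, 1.0 or 2.5 µM (test agent) or 5.0 µM (comparator). Whole-cell lysates separated by SDS-PAGE, transferred to PVDF and probed with primary antibodies. AP-linked anti-rabbit IgG, ECL detection, β-actin loading control. Representative of three experiments.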

MGC-803 [3] = experiment: Induction of apoptosis in human MGC-803 cells assessed as late apoptotic cells at 0.5 uM measured after 24 hrs by Annexin-V/propidium iodide staining-based flow cytometric analysis (Rvb =0.93%)
MGC-803 [4] = experiment: Induction of apoptosis in human MGC-803 cells assessed as cell shrinkage at 0.5 to 2.5 uM incubated for 24 hrs by Hoechst 33258 staining based analysis; type: functional; conditions: dose 0.5-2.5 µM
How it was run: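 MGC-803 cells treated in six-well plates, fixed in 4% paraformaldehyde for 10 min, washed, stained with Hoechst 33258 for 5 min, and examined for nuclear morphology by fluorescence microscopy.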

MGC-803 [5] = experiment: Cell cycle arrest in human MGC-803 cells assessed as accumulation at G1 phase at 0.5 uM after 48 hrs by propidium iodide staining-based flow cytometric analysis (reference value: 46.96 %); type: functional
MGC-803 [6] = experiment: Induction of apoptosis in human MGC-803 cells assessed as increase in CDK4 protein expression upto 2.5 uM incubated for 24 hrs by Western blot analysis; type: functional, cell-based; conditions: dose microM <=2.5, time 24.0 hrs
How it was run: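 MGC-803 cells (2×10^6) cultured overnight, then exposed 24 h to 0.5, 1.0 or 2.5 μM, or 5.0 μM for the reference agent. Lysates were resolved by SDS-PAGE, transferred to PVDF and probed with primary antibodies. Detection used AP-linked anti-rabbit IgG and ECL. β-actin served as loading control.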

MGC-803 [7] = experiment: Induction of apoptosis in human MGC-803 cells assessed as increase in Bax expression at 0.5 to 2.5 uM measured after 24 hrs by Western blot analysis; type: functional, cell-based; conditions: dose 0.5-2.5 µM; how it was run: as §2
MGC-803 [8] = experiment: Induction of apoptosis in human MGC-803 cells assessed as viable cells at 1 uM measured after 24 hrs by Annexin-V/propidium iodide staining-based flow cytometric analysis (Rvb =92.2 %); conditions: MGC-803, 24 h
[9] = Toxicity against BALB/c nude mouse xenografted with human MGC-803 cells assessed as body weight at 20 mg/kg, ip administered every 2 days and measured 3 times per week for 16 days; type: organism-based; conditions: in vivo, 384 h, time 16 day
How it was run: (§3)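 Male BALB/c nude mice, 6 weeks old, received 5×10^6 MGC-803 cells subcutaneously in the flank. At about 80 mm3, mice were randomized (n = 6/group). They were dosed i.p. every 2 days with vehicle (5% DMSO in saline, v/v) or drug in DMSO/saline at 1.0 or 2.0 mg/mL. Body weight was recorded three times weekly; mean ± SD.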

MGC-803 [10] = experiment: Induction of DNA damage in human MGC-803 cells assessed as increase in p-p53 level at 2.5 uM measured after 24 hrs by Western blot analysis; type: functional, cell-based; how it was run: as §2
MGC-803 [11] = experiment: Induction of apoptosis in human MGC-803 cells assessed as viable cells at 2.5 uM measured after 24 hrs by Annexin-V/propidium iodide staining-based flow cytometric analysis (Rvb =92.2 %); conditions: MGC-803, 24 h
MGC-803 [12] = experiment: Antitumor activity against human MGC-803cells xenografted in BALB/C nude mouse assessed as tumor growth inhibition at 20 mg/kg, ip administered every 2 days and measured 3 times per week for 16 days; type: functional; conditions: MGC-803, ip, 384 h, time 16 day, read-out: TGI; how it was run: as §1
MGC-803 [13] = experiment: Induction of apoptosis in human MGC-803 cells assessed as increase in nuclear chromatin condensation at 0.5 to 2.5 uM incubated for 24 hrs by Hoechst 33258 staining based analysis; type: functional, cell-based; conditions: dose 0.5-2.5 µM
How it was run: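 Cells in six-well plates were treated for the indicated time, then fixed 10 min in 4% paraformaldehyde and washed twice in PBS. Nuclei were stained 5 min with Hoechst 33258, washed twice in PBS and examined by fluorescence microscopy.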

MGC-803 [14] = experiment: Induction of apoptosis in human MGC-803 cells assessed as late apoptotic cells at 1 uM measured after 24 hrs by Annexin-V/propidium iodide staining-based flow cytometric analysis (Rvb =0.93%)
MGC-803 [15] = experiment: Induction of DNA damage in human MGC-803 cells assessed as increase in p53 level at 2.5 uM measured after 24 hrs by Western blot analysis; type: functional, cell-based; how it was run: as §2
MGC-803 [16] = experiment: Antitumor activity against human MGC-803 cells xenografted in BALB/C nude mouse assessed as tumor growth inhibition at 10 mg/kg, ip administered every 2 days and measured 3 times per week for 16 days; type: functional; set-up: scale not given: the % may be the effect or the level left; conditions: time 16 day; how it was run: as §1
MGC-803 [17] = experiment: Cytotoxicity against human MGC-803 cells expressing mutant type p53 assessed as reduction in cell viability preincubated for 48 hrs and measured after 4 hrs by MTT assay; type: functional, cell-based
MGC-803 [18] = experiment: Cell cycle arrest in human MGC-803 cells assessed as accumulation at S phase at 0.25 uM after 48 hrs by propidium iodide staining-based flow cytometric analysis (reference value: 45.1 %); type: functional
MGC-803 [19] = experiment: Induction of apoptosis in human MGC-803 cells assessed as activation of caspase 9 at 2.5 uM incubated for 24 hrs by flow cytometric analysis (reference value: 2.82%); type: functional
Mus musculus = experiment: Toxicity against BALB/c nude mouse xenografted with human MGC-803 cells assessed as body weight at 10 mg/kg, ip administered every 2 days and measured 3 times per week for 16 days; type: organism-based; conditions: in vivo, 384 h, time 16 day; how it was run: as §3
T-24 = experiment: Cytotoxicity against human T-24 cells […] assessed as reduction in cell viability preincubated for 48 hrs and measured after 4 hrs by MTT assay; type: functional, cell-based
MGC-803 [20] = experiment: Induction of apoptosis in human MGC-803 cells assessed as early apoptotic cells at 1 uM measured after 24 hrs by Annexin-V/propidium iodide staining-based flow cytometric analysis (Rvb =0.84%)
MGC-803 [21] = experiment: Cell cycle arrest in human MGC-803 cells assessed as accumulation at G1 phase at 0.125 uM after 48 hrs by propidium iodide staining-based flow cytometric analysis (reference value: 46.96 %); type: functional
[22] = Induction of mitochondria membrane potential loss in human MGC-803 cells assessed as increase in green fluorescence at 2.5 uM incubated 24 hrs by JC-1 probe based flow cytometry analysis (reference value: 4.67%); type: functional

Q: For `NCCCCNc1nc(/C=C/c2ccc([N+](=O)[O-])cc2)nc2ccccc12`, which Activity (MGC-803 [1]) is on record?
A: Active

Q: And the Activity (MGC-803 [2])?
A: Active

Q: And the Activity (MGC-803 [3])?
A: 6.91%

Q: What about the Activity (MGC-803 [4]) of the same molecule?
A: Active

Q: And the Activity (MGC-803 [5])?
A: 1.44%

Q: What about the Activity (MGC-803 [6]) of the same molecule?
A: Active

Q: And the Activity (MGC-803 [7])?
A: Active

Q: What about the viability at 1 µM (MGC-803 [8]) of the same molecule?
A: 55.3%

Q: What about the Activity [9] of the same molecule?
A: Non-Toxic

Q: And the Activity (MGC-803 [10])?
A: Active

Q: What about the viability at 2.5 µM (MGC-803 [11]) of the same molecule?
A: 14.8%

Q: And the inhibition in vivo at 20 mg/kg (MGC-803 [12])?
A: 61.8%

Q: And the Activity (MGC-803 [13])?
A: Active

Q: What about the Activity (MGC-803 [14]) of the same molecule?
A: 16%

Q: And the Activity (MGC-803 [15])?
A: Active

Q: What about the Activity (MGC-803 [16]) of the same molecule?
A: 35.9%

Q: And the IC50 (MGC-803 [17])?
A: 1730 nM

Q: What about the Activity (MGC-803 [18]) of the same molecule?
A: 36.91%

Q: And the Activity (MGC-803 [19])?
A: 57.35%

Q: And the Activity (Mus musculus)?
A: Non-Toxic

Q: And the IC50 (T-24)?
A: 1790 nM

Q: And the Activity (MGC-803 [20])?
A: 27.5%

Q: And the Activity (MGC-803 [21])?
A: 35.39%

Q: And the Activity [22]?
A: 22.6%
